Experimental data as given in ChEMBL document CHEMBL1126139 (J Med Chem, 1992).

Legend:
[1] = Ability to displace [3H]strychnine-sensitive glycine receptor binding to rat spinal cord membranes; at 100 uM
[2] = biological target: T1, Glycine receptor subunit alpha-1 (Rattus norvegicus, UniProt P07727); assay: Inhibitory concentration required to inhibit [3H]strychnine binding to […]
T1 sequence (P07727 whole entry): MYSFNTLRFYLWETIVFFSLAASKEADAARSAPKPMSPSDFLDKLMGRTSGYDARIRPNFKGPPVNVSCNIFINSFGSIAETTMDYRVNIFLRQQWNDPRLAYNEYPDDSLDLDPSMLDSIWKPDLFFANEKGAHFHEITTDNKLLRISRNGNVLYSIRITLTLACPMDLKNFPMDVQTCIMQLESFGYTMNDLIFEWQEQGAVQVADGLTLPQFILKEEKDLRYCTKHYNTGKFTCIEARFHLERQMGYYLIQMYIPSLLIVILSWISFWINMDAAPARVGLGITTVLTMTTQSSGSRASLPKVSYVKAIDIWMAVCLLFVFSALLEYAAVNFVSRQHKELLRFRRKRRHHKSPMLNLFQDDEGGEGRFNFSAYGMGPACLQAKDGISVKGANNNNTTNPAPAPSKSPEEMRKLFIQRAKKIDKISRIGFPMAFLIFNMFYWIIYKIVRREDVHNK
How it was run: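 [3H]Strychnine displacement; IC50 obtained by nonlinear curve fitting to a Langmuir isotherm.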

Mus musculus [3] = organism: Mus musculus; assay: Change in input resistance of cultured spinal cord neurons produced at a dose 1 mM+100 uM tetrodotoxin; format: functional
Mus musculus [4] = organism: Mus musculus; assay: Change in input resistance of cultured spinal cord neurons produced at a dose 100 uM; format: functional
Mus musculus [5] = organism: Mus musculus; assay: Change in input resistance of cultured spinal cord neurons produced at a dose 100 uM tetrodotoxin; format: functional
Mus musculus [6] = organism: Mus musculus; assay: Change in input resistance of cultured spinal cord neurons produced at a dose 1 mM+100 uM strychnine; format: functional
Mus musculus [7] = organism: Mus musculus; assay: Change in input resistance of cultured spinal cord neurons produced at a dose 1 mM; format: functional
Mus musculus [8] = organism: Mus musculus; assay: Change in input resistance of cultured spinal cord neurons produced at a dose 100 uM+100 uM tetrodotoxin; format: functional
[9] = biological target: T1, Glycine receptor subunit alpha-1; assay: Inhibitory concentration required to inhibit [3H]strychnine binding to […] of rat spinal cord membranes.
Mus musculus [10] = organism: Mus musculus; assay: Change in input resistance of cultured spinal cord neurons produced at a dose 1 mM+100 uM bicuculline+3 uMtetrodotoxin; format: functional
Mus musculus [11] = organism: Mus musculus; assay: Change in input resistance of cultured spinal cord neurons produced at a dose 100 uM+100 uM bicuculline+3 uM tetrodotoxin; format: functional

O=C(O)c1cc[nH]c1
inhibition [1]: 46%

O=C(O)C1CCN1 (stereo not given)
IC50 [2]: 399 µM

O=C(O)[C@@H]1CCCN1 (stereo in doubt) [PROLINE]
IC50 [2]: 414 µM

O=C(O)C1=CCNC1
Activity (Mus musculus [3]): 37.2%
Activity (Mus musculus [4]): 22.7%
IC50 [2]: 7.9 µM
Activity (Mus musculus [5]): 5.1%
Activity (Mus musculus [6]): 4.7%
Activity (Mus musculus [7]): 60.4%

O=C(O)C1C=CCN1 (stereo not given)
IC50 [2]: 242 µM

O=C(O)C1CNC1
Activity (Mus musculus [3]): 71.7%
Activity (Mus musculus [4]): 9.4%
IC50 [2]: 23.7 µM
Activity (Mus musculus [8]): 10.7%
Activity (Mus musculus [6]): 37.7%
Activity (Mus musculus [7]): 83.1%

O=C(O)[C@@H]1CCCN1 (stereo in doubt; 8) [PROLINE]
IC50 [2]: 17.2 µM

C[C@H](N)C(=O)O [ALANINE]
IC50 [2]: 198 µM

NCCC(=O)O [BETA-ALANINE]
IC50 [9]: 11.6 µM

O=C(O)C1CCNCC1 [ISONIPECOTIC ACID]
Activity (Mus musculus [4]): 19.2%
IC50 [2]: 94.1 µM
Activity (Mus musculus [10]): 0.1%
Activity (Mus musculus [11]): 3%
Activity (Mus musculus [7]): 73.6%

C[C@@H](N)C(=O)O [D-ALANINE]
IC50 [9]: 90.9 µM
